According to ChEMBL document CHEMBL4376814, “Novel cyclin-dependent kinase 9 (CDK9) inhibitor with suppression of cancer stemness activity against non-small-cell lung cancer” (Eur J Med Chem, 2019):
Active and inactive are the calls of the source. The rule behind the calls is not given here.

Legend:
[1] = molecular target: Protein-tyrosine kinase 2-beta (Homo sapiens) (UniProt Q14289); experiment: Inhibition of recombinant full-length human Pyk2 at 1 uM using poly(Glu, Tyr) 4:1 as substrate measured after 40 mins in presence of [gamma33P]ATP by scintillation counting method relative to control
[2] = molecular target: Serine/threonine-protein kinase 32C (Homo sapiens) (UniProt Q86UX6); experiment: Inhibition of recombinant full-length human STK32C at 1 uM using casein as substrate measured after 120 mins in presence of [gamma33P]ATP by scintillation counting method relative to control
[3] = molecular target: Serine/threonine-protein kinase STK11 (Homo sapiens) (UniProt Q15831); experiment: Inhibition of recombinant full-length human LKB1 at 1 uM using LSNLYHQGKFLQTFCGSPLYRRR as substrate measured after 40 mins in presence of [gamma33P]ATP by scintillation counting method relative to control
[4] = molecular target: Tyrosine-protein kinase Lck (Homo sapiens) (UniProt P06239); experiment: Inhibition of recombinant full-length human LCK at 1 uM using Cdc2 peptide as substrate measured after 40 mins in presence of [gamma33P]ATP by scintillation counting method relative to control
[5] = system: NCI-H1299; experiment: Induction of apoptosis in human H1299 cells assessed as late apoptotic cells at 0.5 uM after 48 hrs by AnnexinV-FITC/PI staining-based flow cytometric analysis (reference value: 1.77%); assay type: functional
[6] = molecular target: Cyclin-dependent kinase 9 (Homo sapiens) (UniProt P50750); settings: A549, 0.25 uM
[7] = system: A549; experiment: Downregulation of OCT4 in human A549 cells at 0.25 to 1 uM by Western blot analysis; assay type: functional, cell-based
[8] = molecular target: cGMP-dependent protein kinase 1 (Homo sapiens) (UniProt Q13976); experiment: Inhibition of recombinant full-length human PKG1beta at 1 uM using RRRLSFAEPG as substrate measured after 40 mins in presence of [gamma33P]ATP by scintillation counting method relative to control
[9] = molecular target: FKBP12A/mTOR (Homo sapiens) (UniProt P62942+P42345); experiment: Inhibition of recombinant full-length human mTOR/FKBP12 at 1 uM measured after 40 mins in presence of [gamma33P]ATP by scintillation counting method relative to control; assay type: protein-complex assay
[10] = system: Fibroblast growth factor receptor 2 (Homo sapiens), P21802 [N549H]; experiment: Inhibition of recombinant human FGFR2 N549H mutant (456 to 770 residues) at 1 uM using GGEEEEYFELVKKKK as substrate measured after 40 mins in presence of [gamma33P]ATP by scintillation counting method relative to control
[11] = molecular target: Cytoplasmic tyrosine-protein kinase BMX (Homo sapiens) (UniProt P51813); experiment: Inhibition of full-length recombinant human BMX at 1 uM using poly(Glu, Tyr) 4:1 as substrate measured after 40 mins in presence of [gamma33P]ATP by scintillation counting method relative to control
In short: (§1)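 Percent inhibition of kinase activity at a single compound concentration, measured by the outsourced Eurofins KinaseProfiler panel. Values are the mean of two independent experiments.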

[12] = molecular target: MAP/microtubule affinity-regulating kinase 4 (Homo sapiens) (UniProt Q96L34); experiment: Inhibition of full-length recombinant human MARK4 at 1 uM using KKKVSRSGLYRSPSMPENLNRPR as substrate measured after 40 mins in presence of [gamma33P]ATP by scintillation counting method relative to control; in short: as §1
[13] = molecular target: Platelet-derived growth factor receptor beta (Homo sapiens) (UniProt P09619); experiment: Inhibition of recombinant human PDGFRbeta (557 to end residues) at 1 uM using poly[Glu:Tyr] (4:1) as substrate measured after 40 mins in presence of [gamma33P]ATP by scintillation counting method relative to control
[14] = molecular target: Aurora kinase B (Homo sapiens) (UniProt Q96GD4); experiment: Inhibition of recombinant full-length human AURKB at 1 uM using AKRRRLSSLRA as substrate measured after 40 mins in presence of [gamma33P]ATP by scintillation counting method relative to control
[15] = molecular target: Cyclin-dependent kinase 9 (Homo sapiens) (UniProt P50750); settings: 0.25 to 1 uM
[16] = system: NCI-H1299; experiment: Downregulation of KLF4 in human H1299 cells at 0.25 to 1 uM by Western blot analysis; assay type: functional, cell-based
[17] = species: Homo sapiens; experiment: Inhibition of recombinant full-length human PI3K p110alpha/p65alpha (1 to 571 residues) at 1 uM using phosphatidylinositol-4, 5-bisphosphate as substrate measured after 40 mins by HTRF assay relative to control
In short: (§2)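 Single-point inhibition at 1 µM was measured in the Eurofins KinaseProfiler panel. Values are the mean of two independent experiments.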

[18] = system: Calcium/calmodulin-dependent protein kinase kinase 2 (Homo sapiens), Q96RR4 [T85S]; experiment: Inhibition of recombinant full-length human CaMKK2 T85S mutant at 1 uM using calmodulin as substrate measured after 40 mins in presence of [gamma33P]ATP by scintillation counting method relative to control
[19] = system: Mast/stem cell growth factor receptor Kit (Homo sapiens), P10721 [V560G]; experiment: Inhibition of recombinant human cKit (544 to end residues) V560G mutant at 1 uM using GGMEDIYFEFMGGKKK as substrate measured after 40 mins in presence of [gamma33P]ATP by scintillation counting method relative to control; in short: as §2
[20] = molecular target: Mitogen-activated protein kinase kinase kinase kinase 5 (Homo sapiens) (UniProt Q9Y4K4); experiment: Inhibition of recombinant full-length human MAP4K5 at 1 uM using MBP as substrate measured after 40 mins in presence of [gamma33P]ATP by scintillation counting method relative to control
[21] = molecular target: Protein kinase C alpha type (Homo sapiens) (UniProt P17252); experiment: Inhibition of recombinant full-length human PKCalpha at 1 uM using histone H1 as substrate measured after 40 mins in presence of [gamma33P]ATP by scintillation counting method relative to control
[22] = molecular target: Inhibitor of nuclear factor kappa-B kinase subunit epsilon (Homo sapiens) (UniProt Q14164); experiment: Inhibition of recombinant full-length human IKKepsilon at 1 uM using casein as substrate measured after 40 mins in presence of [gamma33P]ATP by scintillation counting method relative to control
[23] = molecular target: Serine/threonine-protein kinase tousled-like 2 (Homo sapiens) (UniProt Q86UE8); experiment: Inhibition of human TLK2 (387 to end residues) at 1 uM using casein as substrate measured after 40 mins in presence of [gamma33P]ATP by scintillation counting method relative to control; in short: as §1
[24] = molecular target: Dual specificity mitogen-activated protein kinase kinase 2 (Homo sapiens) (UniProt P36507); experiment: Inhibition of recombinant full-length human MEK2 at 1 uM using unactive […] as substrate measured after 40 mins in presence of [gamma33P]ATP by scintillation counting method relative to control
[25] = molecular target: Serine/threonine-protein kinase TBK1 (Homo sapiens) (UniProt Q9UHD2); experiment: Inhibition of recombinant full-length human TBK1 at 1 uM using KRRRALS(p)VASLPGL as substrate measured after 40 mins in presence of [gamma33P]ATP by scintillation counting method relative to control; in short: as §2

Chain of Cyclin-dependent kinase 9 (Homo sapiens) (P50750 whole entry): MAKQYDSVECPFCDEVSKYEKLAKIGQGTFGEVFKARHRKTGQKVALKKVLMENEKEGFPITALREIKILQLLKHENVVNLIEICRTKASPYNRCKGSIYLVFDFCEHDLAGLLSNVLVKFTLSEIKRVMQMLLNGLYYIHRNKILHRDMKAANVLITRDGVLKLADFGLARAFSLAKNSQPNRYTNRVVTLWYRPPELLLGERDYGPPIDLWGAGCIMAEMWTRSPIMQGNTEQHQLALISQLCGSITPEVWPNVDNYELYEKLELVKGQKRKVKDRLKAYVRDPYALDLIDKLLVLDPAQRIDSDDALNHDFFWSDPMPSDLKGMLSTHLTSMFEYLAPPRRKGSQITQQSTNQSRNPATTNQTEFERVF
Chain of FKBP12A/mTOR (Homo sapiens) (P62942 2-108 limits assumed, other chains not shown): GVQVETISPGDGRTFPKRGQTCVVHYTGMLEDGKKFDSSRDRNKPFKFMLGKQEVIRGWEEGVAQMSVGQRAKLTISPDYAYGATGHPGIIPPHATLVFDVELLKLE
Chain of Serine/threonine-protein kinase STK11 (Homo sapiens) (Q15831 whole entry): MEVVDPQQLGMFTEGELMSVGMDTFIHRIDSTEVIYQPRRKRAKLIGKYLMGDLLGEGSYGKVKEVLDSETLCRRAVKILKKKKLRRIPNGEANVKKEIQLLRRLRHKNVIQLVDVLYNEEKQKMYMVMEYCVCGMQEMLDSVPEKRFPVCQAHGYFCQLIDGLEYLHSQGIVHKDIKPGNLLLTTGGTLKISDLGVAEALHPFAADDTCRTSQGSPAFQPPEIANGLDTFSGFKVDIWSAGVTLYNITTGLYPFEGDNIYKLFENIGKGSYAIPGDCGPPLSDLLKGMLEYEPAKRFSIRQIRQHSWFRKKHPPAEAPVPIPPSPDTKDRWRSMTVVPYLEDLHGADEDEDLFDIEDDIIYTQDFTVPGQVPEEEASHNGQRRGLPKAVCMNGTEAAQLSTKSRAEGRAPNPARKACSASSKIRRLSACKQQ
Chain of Serine/threonine-protein kinase tousled-like 2 (Homo sapiens) (Q86UE8 whole entry, looked up): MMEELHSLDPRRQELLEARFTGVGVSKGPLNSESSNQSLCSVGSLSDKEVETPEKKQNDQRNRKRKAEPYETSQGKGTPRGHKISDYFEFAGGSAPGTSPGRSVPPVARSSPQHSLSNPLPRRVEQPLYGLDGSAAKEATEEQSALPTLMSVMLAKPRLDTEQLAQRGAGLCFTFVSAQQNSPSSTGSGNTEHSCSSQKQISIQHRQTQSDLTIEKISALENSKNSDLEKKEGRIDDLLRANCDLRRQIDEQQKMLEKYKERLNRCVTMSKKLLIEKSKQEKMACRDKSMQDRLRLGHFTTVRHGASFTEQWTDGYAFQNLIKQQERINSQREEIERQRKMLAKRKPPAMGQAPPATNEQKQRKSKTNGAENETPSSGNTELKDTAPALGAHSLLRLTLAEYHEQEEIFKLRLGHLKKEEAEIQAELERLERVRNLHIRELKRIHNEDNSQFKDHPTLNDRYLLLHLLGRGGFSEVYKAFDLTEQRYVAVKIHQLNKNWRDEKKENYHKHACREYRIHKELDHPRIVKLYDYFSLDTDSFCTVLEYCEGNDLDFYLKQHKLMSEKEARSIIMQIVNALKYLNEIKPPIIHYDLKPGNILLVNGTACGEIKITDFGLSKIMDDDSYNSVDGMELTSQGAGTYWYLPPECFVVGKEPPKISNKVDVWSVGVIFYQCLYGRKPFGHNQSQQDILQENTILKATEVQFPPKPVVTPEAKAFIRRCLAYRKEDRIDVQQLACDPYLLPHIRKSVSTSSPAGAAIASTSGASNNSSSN
Chain of Cytoplasmic tyrosine-protein kinase BMX (Homo sapiens) (P51813 whole entry): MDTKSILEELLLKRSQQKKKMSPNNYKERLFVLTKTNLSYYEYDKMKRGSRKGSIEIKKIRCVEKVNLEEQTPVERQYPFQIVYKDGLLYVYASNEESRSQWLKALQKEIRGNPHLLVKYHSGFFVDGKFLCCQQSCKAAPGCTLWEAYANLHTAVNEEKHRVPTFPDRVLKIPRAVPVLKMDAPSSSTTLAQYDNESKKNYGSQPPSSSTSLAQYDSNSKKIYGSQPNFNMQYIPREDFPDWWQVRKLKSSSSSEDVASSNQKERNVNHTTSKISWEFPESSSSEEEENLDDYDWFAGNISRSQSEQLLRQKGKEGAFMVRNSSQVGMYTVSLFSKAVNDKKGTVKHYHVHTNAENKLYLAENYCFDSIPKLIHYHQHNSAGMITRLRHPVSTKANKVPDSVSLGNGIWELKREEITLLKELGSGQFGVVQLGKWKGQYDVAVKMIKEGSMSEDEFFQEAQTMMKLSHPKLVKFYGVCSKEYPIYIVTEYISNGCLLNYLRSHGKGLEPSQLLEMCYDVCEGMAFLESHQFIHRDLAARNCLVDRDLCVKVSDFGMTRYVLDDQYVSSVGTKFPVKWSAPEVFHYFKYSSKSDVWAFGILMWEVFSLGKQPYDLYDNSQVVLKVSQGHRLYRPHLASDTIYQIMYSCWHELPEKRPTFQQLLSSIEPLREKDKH
Chain of Mitogen-activated protein kinase kinase kinase kinase 5 (Homo sapiens) (Q9Y4K4 whole entry, looked up): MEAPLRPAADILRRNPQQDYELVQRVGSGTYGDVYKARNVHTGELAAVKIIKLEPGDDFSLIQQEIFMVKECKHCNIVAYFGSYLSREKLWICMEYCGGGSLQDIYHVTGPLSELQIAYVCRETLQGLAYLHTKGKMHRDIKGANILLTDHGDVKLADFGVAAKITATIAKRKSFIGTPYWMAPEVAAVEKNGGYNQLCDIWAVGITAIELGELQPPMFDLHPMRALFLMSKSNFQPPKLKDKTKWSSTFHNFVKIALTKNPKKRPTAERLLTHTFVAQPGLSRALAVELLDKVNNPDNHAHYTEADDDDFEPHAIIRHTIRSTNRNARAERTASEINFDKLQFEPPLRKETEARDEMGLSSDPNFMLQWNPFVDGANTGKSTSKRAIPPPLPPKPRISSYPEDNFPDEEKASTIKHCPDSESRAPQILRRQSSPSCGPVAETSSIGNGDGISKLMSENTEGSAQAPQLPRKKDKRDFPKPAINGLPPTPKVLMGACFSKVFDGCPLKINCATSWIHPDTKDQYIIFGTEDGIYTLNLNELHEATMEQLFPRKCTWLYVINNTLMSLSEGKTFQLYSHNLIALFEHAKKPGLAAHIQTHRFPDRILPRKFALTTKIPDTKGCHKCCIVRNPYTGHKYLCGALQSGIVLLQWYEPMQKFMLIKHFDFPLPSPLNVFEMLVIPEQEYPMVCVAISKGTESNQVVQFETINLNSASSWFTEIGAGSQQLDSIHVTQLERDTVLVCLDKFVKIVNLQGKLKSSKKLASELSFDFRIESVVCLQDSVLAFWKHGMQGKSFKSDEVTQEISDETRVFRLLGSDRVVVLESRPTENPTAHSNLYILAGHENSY
Chain of Inhibitor of nuclear factor kappa-B kinase subunit epsilon (Homo sapiens) (Q14164 whole entry): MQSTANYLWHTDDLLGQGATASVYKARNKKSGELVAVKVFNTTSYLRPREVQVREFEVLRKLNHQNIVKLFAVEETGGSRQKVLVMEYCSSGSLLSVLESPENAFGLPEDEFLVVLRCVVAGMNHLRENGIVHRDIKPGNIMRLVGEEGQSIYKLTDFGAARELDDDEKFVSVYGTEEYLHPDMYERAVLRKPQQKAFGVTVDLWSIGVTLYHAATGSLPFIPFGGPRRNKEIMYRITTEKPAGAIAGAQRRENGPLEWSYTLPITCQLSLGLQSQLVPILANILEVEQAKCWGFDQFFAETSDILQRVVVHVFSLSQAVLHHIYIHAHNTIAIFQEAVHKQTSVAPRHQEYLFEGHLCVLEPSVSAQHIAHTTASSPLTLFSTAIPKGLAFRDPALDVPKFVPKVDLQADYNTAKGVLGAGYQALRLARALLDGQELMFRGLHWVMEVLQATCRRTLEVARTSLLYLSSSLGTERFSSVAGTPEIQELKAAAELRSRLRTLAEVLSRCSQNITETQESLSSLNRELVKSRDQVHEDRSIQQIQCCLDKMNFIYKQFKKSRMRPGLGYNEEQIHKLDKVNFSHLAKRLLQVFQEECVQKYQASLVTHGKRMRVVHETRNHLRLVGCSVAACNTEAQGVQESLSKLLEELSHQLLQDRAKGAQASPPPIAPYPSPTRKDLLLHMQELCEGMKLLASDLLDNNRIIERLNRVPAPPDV
Chain of Dual specificity mitogen-activated protein kinase kinase 2 (Homo sapiens) (P36507 whole entry): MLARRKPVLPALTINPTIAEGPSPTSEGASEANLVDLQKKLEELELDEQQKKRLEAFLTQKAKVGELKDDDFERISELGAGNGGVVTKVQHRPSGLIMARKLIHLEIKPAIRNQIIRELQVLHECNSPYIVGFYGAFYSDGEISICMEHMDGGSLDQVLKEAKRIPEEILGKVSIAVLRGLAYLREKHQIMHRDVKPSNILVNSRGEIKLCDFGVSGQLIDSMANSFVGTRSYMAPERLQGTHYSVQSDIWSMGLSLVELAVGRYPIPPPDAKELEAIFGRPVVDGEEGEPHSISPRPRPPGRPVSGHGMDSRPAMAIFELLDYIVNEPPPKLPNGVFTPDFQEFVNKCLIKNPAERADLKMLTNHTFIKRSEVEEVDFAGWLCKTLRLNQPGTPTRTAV

Molecule `CN(C)C(=O)c1cc2cnc(Nc3ccc(NC(=O)CCCCCCCN=C=S)cc3)nc2n1C1CCCC1` has an inhibition [1] of 46%, an inhibition [2] of 17% and an inhibition [3] of 0%. For the same molecule, the inhibition [4] was 33%, the Activity [5] was 3.64% and the inhibition [6] was “Active”. The Activity [7] was “Active”, the inhibition [8] was 0% and the inhibition [9] was -6%. It also gave an inhibition [10] of 76%, an inhibition [11] of 90% and an inhibition [12] of 77%. The inhibition [13] was 2%, the inhibition [14] was 99% and the inhibition [15] was “Active”. The Activity [16] was “Active”, the inhibition [17] was 1% and the inhibition [18] was 88%. It also gave an inhibition [19] of 54%, an inhibition [20] of 75% and an inhibition [21] of 68%. For the same molecule, the inhibition [22] was -4%, the inhibition [23] was 8% and the inhibition [24] was 8%. It also gave an inhibition [25] of 12%.
